{
  "source": "ChEMBL document CHEMBL1154044",
  "about": "“5-Nitro-2-furyl derivative actives against Trypanosoma cruzi: preliminary in vivo studies” (Eur J Med Chem, 2009)",
  "key": {"Trypanosoma cruzi [1]": {"tested_on": "Trypanosoma cruzi", "assay": "Antitrypanosomal activity against Trypanosoma cruzi infected in po dosed CD1 mouse assessed as prevention of amastigote nest in smooth muscle administered daily for 14 days measured on day 45", "assay_type": "functional, organism-based", "conditions": "Muscle tissue", "summary_of_the_method": "(§1)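 T. cruzi, a Uruguayan patient isolate, was inoculated intradermally into 2-month-old female CD1 mice (20–22 g). Dosing began on day 15 after parasitaemia was observed. Drugs were suspended in saline:Tween 80 (4:1) and given by intragastric syringe once daily for 14 days, with untreated controls. On day 45 after treatment start, heart and muscle sections were scored by two independent observers for amastigotes and inflammatory infiltrates. Groups had 5–7 mice.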"}, "Mus musculus [2]": {"tested_on": "Mus musculus", "assay": "Toxicity in CD1 mouse liver at 450 mg/kg, po after 3 days by histological study", "assay_type": "organism-based", "parameters": "dose 450 mg/kg, route oral", "conditions": "in vivo, 72 h", "summary_of_the_method": "(§2)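 Healthy female CD1 mice (20–22 g), 5–7 per group, given a single oral (intragastric) or i.p. dose in saline:Tween 80 (4:1) vehicle. Sacrificed on day 3 after ether anaesthesia. Organs fixed in 10% aqueous formalin for histology. Scored against untreated animals from no change to +++ (many changes).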"}, "Mus musculus [3]": {"tested_on": "Mus musculus", "assay": "Toxicity in CD1 mouse assessed as leukocyte level at 450 mg/kg, po after 3 days", "assay_type": "organism-based", "parameters": "dose 450 mg/kg, route oral", "conditions": "in vivo, 72 h", "summary_of_the_method": "(§3)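 Healthy female CD1 mice (5–7 per group) received a single oral dose of 450 mg/kg or an i.p. dose of 300 mg/kg, with vehicle controls. On day 3 they were sacrificed under ether anaesthesia. Blood was drawn from the subclavian artery and kept at 0 °C in EDTA or heparin. Leukocytes, haemoglobin, haematocrit, GPT and GOT were measured within 24 h and compared with normal ranges.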"}, "Mus musculus [4]": {"tested_on": "Mus musculus", "assay": "Toxicity in CD1 mouse lung at 300 mg/kg, ip after 3 days by histological study", "assay_type": "organism-based", "parameters": "dose 300 mg/kg, route intraperitoneal", "conditions": "in vivo, 72 h", "summary_of_the_method": "as §2"}, "Mus musculus [5]": {"tested_on": "Mus musculus", "assay": "Toxicity in CD1 mouse assessed as glutamic-oxalacetate transaminase level at 300 mg/kg, ip after 3 days", "assay_type": "organism-based", "parameters": "dose 300 mg/kg, route intraperitoneal", "conditions": "in vivo, 72 h", "summary_of_the_method": "as §3"}, "Mus musculus [6]": {"tested_on": "Mus musculus", "assay": "Toxicity in CD1 mouse assessed as leukocyte level at 300 mg/kg, ip after 3 days", "assay_type": "organism-based", "parameters": "dose 300 mg/kg, route intraperitoneal", "conditions": "in vivo, 72 h", "summary_of_the_method": "as §3"}, "Mus musculus [7]": {"tested_on": "Mus musculus", "assay": "Toxicity in CD1 mouse intestine at 450 mg/kg, po after 3 days by histological study", "assay_type": "organism-based", "parameters": "dose 450 mg/kg, route oral", "conditions": "in vivo, 72 h", "summary_of_the_method": "as §2"}, "Mus musculus [8]": {"tested_on": "Mus musculus", "assay": "Toxicity in CD1 mouse assessed as increase in weight respect to day zero at 450 mg/kg, po after 3 days", "conditions": "in vivo, 72 h"}, "Mus musculus [9]": {"tested_on": "Mus musculus", "assay": "Toxicity in CD1 mouse kidney at 300 mg/kg, ip after 3 days by histological study", "assay_type": "organism-based", "parameters": "dose 300 mg/kg, route intraperitoneal", "conditions": "in vivo, 72 h", "summary_of_the_method": "as §2"}, "Mus musculus [10]": {"tested_on": "Mus musculus", "assay": "Toxicity in CD1 mouse assessed as haemoglobin level at 450 mg/kg, po after 3 days", "assay_type": "organism-based", "parameters": "dose 450 mg/kg, route oral", "conditions": "in vivo, 72 h", "summary_of_the_method": "as §3"}, "Mus musculus [11]": {"tested_on": "Mus musculus", "assay": "Toxicity in CD1 mouse assessed as glutamic-pyruvate transaminase level at 450 mg/kg, po after 3 days", "assay_type": "organism-based", "parameters": "dose 450 mg/kg, route oral", "conditions": "in vivo, 72 h", "summary_of_the_method": "as §3"}, "Mus musculus [12]": {"tested_on": "Mus musculus", "assay": "Toxicity in CD1 mouse assessed as glutamic-oxalacetate transaminase level at 450 mg/kg, po after 3 days", "assay_type": "organism-based", "parameters": "dose 450 mg/kg, route oral", "conditions": "in vivo, 72 h", "summary_of_the_method": "as §3"}, "Mus musculus [13]": {"tested_on": "Mus musculus", "assay": "Toxicity in CD1 mouse liver at 300 mg/kg, ip after 3 days by histological study", "assay_type": "organism-based", "parameters": "dose 300 mg/kg, route intraperitoneal", "conditions": "in vivo, 72 h", "summary_of_the_method": "as §2"}, "Mus musculus [14]": {"tested_on": "Mus musculus", "assay": "Toxicity in CD1 mouse assessed as haemoglobin level at 300 mg/kg, ip after 3 days", "assay_type": "organism-based", "parameters": "dose 300 mg/kg, route intraperitoneal", "conditions": "in vivo, 72 h", "summary_of_the_method": "as §3"}, "Trypanosoma cruzi [15]": {"tested_on": "Trypanosoma cruzi", "assay": "Antitrypanosomal activity against Trypanosoma cruzi infected in po dosed CD1 mouse assessed as prevention of inflammatory infiltrates in heart administered daily for 14 days measured on day 45", "assay_type": "functional, organism-based", "summary_of_the_method": "as §1"}, "Mus musculus [16]": {"tested_on": "Mus musculus", "assay": "Toxicity in CD1 mouse brain at 300 mg/kg, ip after 3 days by histological study", "assay_type": "organism-based", "parameters": "dose 300 mg/kg, route intraperitoneal", "conditions": "in vivo, 72 h", "summary_of_the_method": "as §2"}, "Mus musculus [17]": {"tested_on": "Mus musculus", "assay": "Toxicity in CD1 mouse kidney at 450 mg/kg, po after 3 days by histological study", "assay_type": "organism-based", "parameters": "dose 450 mg/kg, route oral", "conditions": "in vivo, 72 h", "summary_of_the_method": "as §2"}, "Mus musculus [18]": {"tested_on": "Mus musculus", "assay": "Toxicity in CD1 mouse brain at 450 mg/kg, po after 3 days by histological study", "assay_type": "organism-based", "parameters": "dose 450 mg/kg, route oral", "conditions": "in vivo, 72 h", "summary_of_the_method": "as §2"}, "Mus musculus [19]": {"tested_on": "Mus musculus", "assay": "Toxicity in CD1 mouse assessed as glutamic-pyruvate transaminase level at 300 mg/kg, ip after 3 days", "assay_type": "organism-based", "parameters": "dose 300 mg/kg, route intraperitoneal", "conditions": "in vivo, 72 h", "summary_of_the_method": "as §3"}, "Trypanosoma cruzi [20]": {"tested_on": "Trypanosoma cruzi", "assay": "Growth inhibition of Trypanosoma cruzi Tulahuen 2 epimastigote at 5 uM after 5 days", "assay_type": "functional", "conditions": "Trypanosoma cruzi, Tulahuen 2, 120 h; read-out: GI"}, "Trypanosoma cruzi [21]": {"tested_on": "Trypanosoma cruzi", "assay": "Antitrypanosomal activity against Trypanosoma cruzi infected in po dosed CD1 mouse assessed as prevention of amastigote nest in heart administered daily for 14 days measured on day 45", "assay_type": "functional, organism-based", "summary_of_the_method": "as §1"}, "Trypanosoma cruzi [22]": {"tested_on": "Trypanosoma cruzi", "assay": "Antitrypanosomal activity against Trypanosoma cruzi infected in po dosed CD1 mouse assessed as prevention of inflammatory infiltrates in smooth muscle administered daily for 14 days measured on day 45", "assay_type": "functional, organism-based", "conditions": "Muscle tissue", "summary_of_the_method": "as §1"}, "Mus musculus [23]": {"tested_on": "Mus musculus", "assay": "Toxicity in CD1 mouse heart at 300 mg/kg, ip after 3 days by histological study", "assay_type": "organism-based", "parameters": "dose 300 mg/kg, route intraperitoneal", "conditions": "in vivo, 72 h", "summary_of_the_method": "as §2"}, "Mus musculus [24]": {"tested_on": "Mus musculus", "assay": "Toxicity in CD1 mouse assessed as increase in weight respect to day zero at 300 mg/kg, ip after 3 days", "assay_type": "organism-based", "parameters": "dose 300 mg/kg, route intraperitoneal", "conditions": "in vivo, 72 h", "summary_of_the_method": "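Healthy 2-month-old female CD1 mice (20–22 g, 5–7 per group) received one dose. Oral doses of 450 or 300 mg/kg were given by intragastric syringe; i.p. doses of 300 or 150 mg/kg by injection. Drugs were suspended in saline:Tween 80 (4:1), and a vehicle-only control was included. Mice were weighed and observed daily for 3 days. Weight change is expressed as percent relative to day zero.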"}, "Mus musculus [25]": {"tested_on": "Mus musculus", "assay": "Toxicity in CD1 mouse intestine at 300 mg/kg, ip after 3 days by histological study", "assay_type": "organism-based", "parameters": "dose 300 mg/kg, route intraperitoneal", "conditions": "in vivo, 72 h", "summary_of_the_method": "as §2"}, "Mus musculus [26]": {"tested_on": "Mus musculus", "assay": "Toxicity in CD1 mouse assessed as survival at 300 mg/kg, ip after 3 days", "assay_type": "organism-based", "parameters": "dose 300 mg/kg, route intraperitoneal", "conditions": "in vivo, 72 h", "summary_of_the_method": "(§4)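 Healthy 2-month-old female CD1 mice (20–22 g), groups of 5–7, given one oral dose by intragastric syringe or one i.p. injection. Compound suspended in saline:Tween 80 (4:1) with sonication just before dosing; vehicle-treated controls included. Weighed and observed daily over 3 days for skin, physical aspect, activity and faeces; survival recorded at day 3.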"}, "Mus musculus [27]": {"tested_on": "Mus musculus", "assay": "Toxicity in CD1 mouse assessed as survival at 450 mg/kg, po after 3 days", "assay_type": "organism-based", "parameters": "dose 450 mg/kg, route oral", "conditions": "in vivo, 72 h", "summary_of_the_method": "as §4"}, "Mus musculus [28]": {"tested_on": "Mus musculus", "assay": "Toxicity in CD1 mouse lung at 450 mg/kg, po after 3 days by histological study", "assay_type": "organism-based", "parameters": "dose 450 mg/kg, route oral", "conditions": "in vivo, 72 h", "summary_of_the_method": "as §2"}, "Mus musculus [29]": {"tested_on": "Mus musculus", "assay": "Toxicity in CD1 mouse heart at 450 mg/kg, po after 3 days by histological study", "assay_type": "organism-based", "parameters": "dose 450 mg/kg, route oral", "conditions": "in vivo, 72 h", "summary_of_the_method": "as §2"}},
  "note": "Activity calls are given as the source filed them. The calls are words filed in the database; no cut-off is given here.",
  "data": [
    {"smiles": "CCCCCCNC(=O)N/N=C/C=C/c1ccc([N+](=O)[O-])o1", "values": [
      {"measurement": "Activity", "setting": "Trypanosoma cruzi [1]", "value": "Active"},
      {"measurement": "Activity", "setting": "Mus musculus [2]", "value": "Toxic"},
      {"measurement": "Activity", "setting": "Mus musculus [3]", "value": 32400, "unit": "µL⁻¹"},
      {"measurement": "Activity", "setting": "Mus musculus [4]", "value": "Non-toxic"},
      {"measurement": "Activity", "setting": "Mus musculus [5]", "value": 109, "unit": "IU/L"},
      {"measurement": "Activity", "setting": "Mus musculus [6]", "value": 31700, "unit": "µL⁻¹"},
      {"measurement": "Activity", "setting": "Mus musculus [7]", "value": "Non-toxic"},
      {"measurement": "Activity", "setting": "Mus musculus [8]", "value": 21, "unit": "%"},
      {"measurement": "Activity", "setting": "Mus musculus [9]", "value": "Toxic"},
      {"measurement": "Activity", "setting": "Mus musculus [10]", "value": 16.3, "unit": "g/dL"},
      {"measurement": "Activity", "setting": "Mus musculus [11]", "value": 29.4, "unit": "IU/L"},
      {"measurement": "Activity", "setting": "Mus musculus [12]", "value": 94.1, "unit": "IU/L"},
      {"measurement": "Activity", "setting": "Mus musculus [13]", "value": "Toxic"},
      {"measurement": "Activity", "setting": "Mus musculus [14]", "value": 12.8, "unit": "g/dL"},
      {"measurement": "Activity", "setting": "Trypanosoma cruzi [15]", "value": "Active"},
      {"measurement": "Activity", "setting": "Mus musculus [16]", "value": "Non-toxic"},
      {"measurement": "Activity", "setting": "Mus musculus [17]", "value": "Non-toxic"},
      {"measurement": "Activity", "setting": "Mus musculus [18]", "value": "Non-toxic"},
      {"measurement": "Activity", "setting": "Mus musculus [19]", "value": 76.2, "unit": "IU/L"},
      {"measurement": "inhibition of growth at 5 µM", "setting": "Trypanosoma cruzi [20]", "value": 82, "unit": "%"},
      {"measurement": "Activity", "setting": "Trypanosoma cruzi [21]", "value": "Active"},
      {"measurement": "Activity", "setting": "Trypanosoma cruzi [22]", "value": "Active"},
      {"measurement": "Activity", "setting": "Mus musculus [23]", "value": "Non-toxic"},
      {"measurement": "Activity", "setting": "Mus musculus [24]", "value": 8, "unit": "%"},
      {"measurement": "Activity", "setting": "Mus musculus [25]", "value": "Non-toxic"},
      {"measurement": "Activity", "setting": "Mus musculus [26]", "value": "Non-toxic"},
      {"measurement": "Activity", "setting": "Mus musculus [27]", "value": "Non-toxic"},
      {"measurement": "Activity", "setting": "Mus musculus [28]", "value": "Non-toxic"},
      {"measurement": "Activity", "setting": "Mus musculus [29]", "value": "Non-toxic"}
    ]}
  ]
}
